Test results as given in ChEMBL document CHEMBL1208669, “Synthesis of 2-(pyrimidin-2-yl)-1-phenyl-2,3,4,9-tetrahydro-1H-beta-carbolines as antileishmanial agents” (Eur J Med Chem, 2010).
Values after ≈ are worked out from the molar mass of the structure shown. Active and inactive are the calls of the source. No cut-off for these calls is given here.

Legend:
[1] = system: MCF7; assay: Cytotoxicity against human MCF7 cells up to 50 ug/ml by MTT assay; type: functional, cell-based
[2] = system: KB; assay: Cytotoxicity against human KB cells up to 50 ug/ml by MTT assay; type: functional, cell-based
[3] = system: Leishmania donovani; assay: Antileishmanial activity against promastigotes of Leishmania donovani MHOM/IN/80/Dd8 after 72 hrs by luciferase reporter gene assay relative to control; type: functional
Procedure, shortened: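 Dd8 promastigotes transfected with firefly luciferase were kept in medium 199 + 10% FCS with antibiotics under G418. Late-log cells were incubated 72 h with serial drug dilutions, with parallel DMSO dilutions as controls. An aliquot was mixed 1:1 with Steady Glo and luminescence read as RLU. % inhibition = (N − n) × 100/N versus untreated control RLU; tested as serial dilutions or single concentration.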

[4] = system: Vero; assay: Cytotoxicity against african green monkey Vero cells up to 50 ug/ml by MTT assay; type: cell-based; settings: chlorocebus sabaeus
[5] = system: Leishmania donovani; assay: Antileishmanial activity against amastigote of Leishmania donovani MHOM/IN/80/Dd8 infected in mouse J774A1 cells at 0.25 to 10 ug/ml after 72 hrs by luciferase reporter gene assay; type: functional, organism-based; settings: j774.a1
Procedure, shortened: (§1)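 J774A.1 macrophages were seeded at 1.5 × 10⁴ cells/well in RPMI-1640 + 10% FCS, 37 °C, CO₂, for 24 h. They were then infected with stationary-phase luciferase-transfected Dd8 promastigotes (2.25 × 10⁵/well), which transform to amastigotes. Compounds (0.25–10 range) were added in fresh medium for 72 h. Medium was removed, PBS and Steady Glo added, and luminescence read. Inhibition vs untreated controls; IC50 by logit regression.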

[6] = system: C-33-A; assay: Cytotoxicity against human C33A cells up to 50 ug/ml by MTT assay; type: functional, cell-based
[7] = system: DU-145; assay: Cytotoxicity against human DU145 cells up to 50 ug/ml by MTT assay; type: functional, cell-based
[8] = Selectivity index, ratio of CC50 for mouse J774A1 cells to IC50 for amastigote of Leishmania donovani MHOM/IN/80/Dd8; type: functional, J774.A1
Procedure, shortened: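 Ratio of CC50 (J774A.1 MTT, 72 h) to IC50 against intracellular amastigotes in J774A.1 macrophages (luciferase read-out, 72 h).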

[9] = system: Leishmania donovani; assay: Antileishmanial activity against amastigote of Leishmania donovani MHOM/IN/80/Dd8 infected in mouse J774A1 cells after 72 hrs by luciferase reporter gene assay; type: functional, organism-based; settings: MHOM/IN/80/Dd8, J774.A1, 72 h; procedure, shortened: as §1
[10] = Cytotoxicity against mouse J774A1 cells after 72 hrs by MTT assay; type: cell-based, J774.A1
Procedure, shortened: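 J774A.1 cells were grown in RPMI + 10% FCS with gentamycin. Exponential cells (1 × 10⁴/well) were exposed to a range of drug concentrations (DMSO stocks diluted in complete medium) for 72 h at 37 °C in humidified CO₂/air. MTT was added, formazan dissolved in DMSO after 15 min shaking, and absorbance read at 544 nm. CC50 is the 50% viability reduction versus medium-only cells.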

[11] = system: Vero; assay: Cytotoxicity against african green monkey Vero cells by MTT assay; type: cell-based; settings: chlorocebus sabaeus
[12] = system: KB; assay: Cytotoxicity against human KB cells by MTT assay; type: functional, cell-based
[13] = system: MCF7; assay: Cytotoxicity against human MCF7 cells by MTT assay; type: functional, cell-based
[14] = system: C-33-A; assay: Cytotoxicity against human C33A cells by MTT assay; type: functional, cell-based
[15] = system: DU-145; assay: Cytotoxicity against human DU145 cells by MTT assay; type: functional, cell-based
[16] = system: Leishmania donovani; assay: Antileishmanial activity against Leishmania donovani; type: functional, organism-based

SMILES	IC50 [5]	IC50 ([9]; read-out: IC50)	IC50 [16]	IC50 [9]	Activity [1]	Activity [2]	inhibition (INH) [3]	Activity [4]	Activity [6]	Activity [7]	Ratio CC50/IC50 [8]	CC50 at 72 h ([10]; read-out: CC50)	IC50 [11]	IC50 [12]	IC50 [13]	IC50 [14]	IC50 [15]	CC50 at 72 h [10]
Clc1cc(Cl)nc(N2CCc3c([nH]c4ccccc34)C2c2ccc(OCc3ccccc3)cc2)n1 (racemic)	Not Active				inactive	inactive	36.85%	Non-toxic	inactive	inactive								
c1ccc2c(CCNc3nc(N4CCOCC4)cc(N4CCOCC4)n3)c[nH]c2c1		3.05 mg/L (≈ 7.47 µM)					99.72%	Non-toxic			6.34	19.4 mg/L (≈ 47.4 µM)						
CCN1CCN(c2cc(N3CCN(CC)CC3)nc(N3CCc4c([nH]c5ccccc45)C3c3ccc4c(c3)OCO4)n2)CC1 (racemic)		0.48 mg/L (≈ 0.807 µM)					99.94%				5.2	2.5 mg/L (≈ 4.2 µM)	5.9 mg/L (≈ 9.92 µM)	4.5 mg/L (≈ 7.57 µM)	3.6 mg/L (≈ 6.05 µM)	4.1 mg/L (≈ 6.89 µM)	6.2 mg/L (≈ 10.4 µM)	
Clc1cc(Cl)nc(N2CCc3c([nH]c4ccccc34)C2c2cccc(Br)c2)n1 (racemic)		7.79 mg/L (≈ 16.4 µM)					79.65%				1.81	14 mg/L (≈ 29.6 µM)	24.3 mg/L (≈ 51.2 µM)	15.6 mg/L (≈ 32.9 µM)	23.4 mg/L (≈ 49.3 µM)	21.7 mg/L (≈ 45.8 µM)	15.8 mg/L (≈ 33.3 µM)	
Clc1cc(Cl)nc(N2CCc3c([nH]c4ccccc34)C2c2ccc3c(c2)OCO3)n1 (racemic)	Not Active						33.57%						8.2 mg/L (≈ 18.7 µM)	3.9 mg/L (≈ 8.88 µM)	4.3 mg/L (≈ 9.79 µM)	3.3 mg/L (≈ 7.51 µM)	8.9 mg/L (≈ 20.3 µM)	
CCc1ccc(C2c3[nH]c4ccccc4c3CCN2c2nc(Cl)cc(Cl)n2)cc1 (racemic)				4.46 mg/L (≈ 10.5 µM)			60.24%				6.87		37.8 mg/L (≈ 89.3 µM)	22.8 mg/L (≈ 53.9 µM)	32.4 mg/L (≈ 76.5 µM)	19.8 mg/L (≈ 46.8 µM)	23 mg/L (≈ 54.3 µM)	30.7 mg/L (≈ 72.4 µM)
COc1ccccc1C1c2[nH]c3ccccc3c2CCN1c1nc(Cl)cc(Cl)n1 (racemic)	Not Active				inactive	inactive	38.79%	Non-toxic	inactive	inactive								
COc1ccc(C2c3[nH]c4ccccc4c3CCN2c2nc(N3CCOCC3)cc(N3CCOCC3)n2)cc1 (racemic)		4.48 mg/L (≈ 8.51 µM)					97.25%				15.1	67.7 mg/L (≈ 128 µM)	7.8 mg/L (≈ 14.8 µM)	5.1 mg/L (≈ 9.68 µM)	3.9 mg/L (≈ 7.41 µM)	2.5 mg/L (≈ 4.75 µM)	4.5 mg/L (≈ 8.54 µM)	

Further lines, with some results ahead:

IC50 [5]	IC50 ([9]; read-out: IC50)	IC50 [16]	IC50 [9]	SMILES	Activity [1]	Activity [2]	inhibition (INH) [3]	Activity [4]	Activity [6]	Activity [7]	Ratio CC50/IC50 [8]	CC50 at 72 h ([10]; read-out: CC50)	IC50 [11]	IC50 [12]	IC50 [13]	IC50 [14]	IC50 [15]	CC50 at 72 h [10]
Not Active				COc1ccc(C2c3[nH]c4ccccc4c3CCN2c2nc(N3CCOCC3)cc(N3CCOCC3)n2)cc1OC (racemic)	inactive	inactive	85.31%	Non-toxic	inactive	inactive								
		> 0.3 mg/L		C=CC1CN2CCc3c([nH]c4ccccc34)[C@@H]2C[C@@H]1[C@@H](C(=O)OC)[C@H]1NCCc2c1[nH]c1ccccc21 (some centres undefined) [BUCHTIENINE]														
Not Active				COc1cc(OC)cc(C2c3[nH]c4ccccc4c3CCN2c2nc(Cl)cc(Cl)n2)c1 (racemic)	inactive	inactive	90.57%	Non-toxic	inactive	inactive								
Not Active				COc1ccc(C2c3[nH]c4ccccc4c3CCN2c2nc(Cl)cc(Cl)n2)c(OC)c1 (racemic)	inactive	inactive	54.14%	Non-toxic	inactive	inactive								
